Test results as given in PMC9774329 (ACS Omega, 2022).

Columns and labels:
Format in all cases: cell-based, human
[1] = tested on: caspase-9 expression in HCT-116 cells; assay: Caspase-9 detection by ELISA in cell lysates; details: HCT-116, 48 h treatment, 40 μg/mL
Method in brief: (§1)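 HCT-116 cells were seeded at 50,000 cells/well in a CO2 incubator. After 24 h, at 70–80% confluence, cells received test compound at 40 μg/mL for 48 h; untreated cells served as controls. Cells were PBS-washed, detached with 0.35% trypsin and spun at 1000 rpm. Pellets were lysed 60 min and re-spun at 1000 rpm for 15 min. Lysates were assayed with human caspase-3 or caspase-9 ELISA kits, absorbance 620 nm.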

[2] = tested on: caspase-3 expression in HCT-116 cells; assay: Caspase-3 detection by ELISA in cell lysates; details: HCT-116, 48 h treatment, 40 μg/mL
Method in brief: as §1

[3] = tested on: colon (HCT-116) cancer cells; assay: Apoptosis confirmation by DAPI staining; details: HCT-116, 48 h post-treatment
Method in brief: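 Fixed HCT-116 cells were examined for apoptosis after 48 h compound exposure. Cells were fixed in 4% paraformaldehyde and stained in the dark with DAPI (1.0 μg/mL). Nuclear morphology was assessed by fluorescence confocal scanning microscopy.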

[4] = tested on: HCT-116 cell line; assay: MTT antiproliferative assay on colon cancer cells; details: HCT-116, MTT, 48 h; compared to 3′-O-methyltaxifolin and quercetin
Method in brief: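 HCT-116 cells were seeded at 20,000 cells/well in DMEM with FBS, L-glutamine, penicillin, streptomycin and selenium chloride at 37 °C in CO2. They were exposed to test compound at 5.0–40 μg/mL for 48 h, with untreated controls. MTT (5.0 mg/mL) was added for 4 h, then DMSO […], and OD was read at 570 nm. Done in triplicate.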

SMILES	caspase-9 expression (ELISA, optical density) [1]	caspase-3 expression (ELISA, optical density) [2]	apoptosis induction (chromatin condensation, nuclear shrinkage) by DAPI staining [3]	reduction in the numbers of cancer cells [4]
COc1cc(O)c2c(c1)O[C@H](c1ccc(O)c(OC)c1)[C@@H](O)C2=O [Compound 1, 7,3′-Di-O-methyltaxifolin]	increase	increase	induced apoptosis	significant reductions
COc1cc([C@H]2Oc3cc(O)cc(O)c3C(=O)[C@@H]2O)ccc1O [Compound 2, 3′-O-Methyltaxifolin]	increase	increase	induced apoptosis	
COc1cc(O)c2c(c1)O[C@H](c1ccc(O)c(O)c1)[C@@H](O)C2=O [Compound 3, 7-O-Methyltaxifolin]	increase	increase	induced apoptosis	significant reductions
O=C1c2c(O)cc(O)cc2OC(c2ccc(O)c(O)c2)C1O (stereo not shown) [Compound 4, Dihydroquercetin (taxifolin)]	increase	increase	induced apoptosis	significant reductions
COc1c(-c2ccc(O)c(O)c2)oc2cc(O)cc(O)c2c1=O [Compound 5, 3-O-Methylquercetin]	increase	increase	induced apoptosis	significant reductions
O=c1c(O)c(-c2ccc(O)c(O)c2)oc2cc(O)cc(O)c12 [Compound 6, Quercetin]	increase	increase	induced apoptosis	
